Compound activity: PubChem, several laboratories
Lmaj promast: inhibitors of Leishmania major promastigote growth; Leishmania major promastigotes, resazurin fluorescence viability; hit rate 9% among 200,000; inhibition, % at 10 µM; in the data active = inhibition above about 50%;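 also: promastigotes grown with compound for 44 hours at 28 °C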
Rad51 HR inh: blocks human Rad51 in homologous recombination; Q06609; hRad51 DNA strand exchange, fluorescence dequenching; inhibition, % at 10 µM; hit rate 0.085% among 200,000; AID 1385;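 active = inhibition above 40% at the single screening dose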
Target sequence (Q06609 whole entry, looked up): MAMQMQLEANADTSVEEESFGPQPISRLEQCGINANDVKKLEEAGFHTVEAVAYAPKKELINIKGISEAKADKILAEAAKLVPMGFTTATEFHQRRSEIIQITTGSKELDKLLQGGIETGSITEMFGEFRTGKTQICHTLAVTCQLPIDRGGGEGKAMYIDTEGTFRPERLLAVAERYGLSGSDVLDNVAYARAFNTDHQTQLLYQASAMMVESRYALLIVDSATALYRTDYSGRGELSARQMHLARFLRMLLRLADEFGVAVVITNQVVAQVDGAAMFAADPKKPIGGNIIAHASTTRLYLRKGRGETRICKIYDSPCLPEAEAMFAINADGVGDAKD
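Test system – preformed human Rad51 ssDNA filaments · Reagent – Donor/quencher-labelled 47-bp dsDNA substrate · Incubation – 37 °C 15-min filament assembly, 30-min compound preincubation, 15-min exchange · Signal – FRET fluorescence dequenching, excitation 485 nm, emission 520 nm · Read-out – percent inhibition from fluorescence, normalised to plate control and blank means · Benchmarks – plate control and blank wells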
m-calpain inh: blocks pig calpain II enzyme activity. purified calpain II, fluorogenic peptide substrate, 30 min. inhibition, % at 16 µM. hit rate 0.37% among 220,000. AID 1236;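 active = inhibition above about 50%, limit read from the data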
WT yeast gro inh: growth inhibition of WT yeast, mitochondrial fusion screen; hit rate 2.1% among 190,000; mitochondrial fusion phenotypic screen, WT strain; inhibition, % at 10 µM; in the data active = inhibition above about 58%; tested in S. cerevisiae
PMI act: phosphomannose isomerase (human) activation. activation factor at 20 µM. purified human PMI, coupled resazurin fluorescence, 20 min; active compounds read high; 1 = vehicle control, 0 substrate-free wells. hit rate 0.005% among 190,000. AID 1214;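 active = activation factor of 2 or more at 20 µM, relative to plate controls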
PMI act hi M6P: PMI (human) activation, high substrate; activation factor at 20 µM; coupled PMI enzyme assay, resazurin fluorescence, 20 min; active compounds read high; 1 = untreated enzyme, 0 = substrate-free blank; AID 1216; P34949; hit rate 0.34% among 190,000;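 active = activation factor of 2 or more at 20 µM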
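test system = human PMI in coupled enzyme assay | medium = HEPES-buffered pH 7.4 with magnesium and detergent | also added = 1.0 mM mannose-6-phosphate substrate with 0.22 mM NADP+ | compound = 20 µM single dose | times = 20 min incubation at room temperature | measured by = resorufin fluorescence (Ex 544/Em 590 nm) from resazurin via diaphorase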
Each line names hits and unclear results; the compound was inactive in the other large screens. Shown are actives, neighbours in structure and some others; about 9.8% of the full set was active somewhere.

O=C1CN(S(=O)(=O)c2ccccc2)c2ccccc2N1	none (no result: Rad51 HR inh, PMI act, PMI act hi M6P)
CCOC(=O)c1c(C)c(C(=O)O)n(C)c1C	none
COc1ccccc1CNC(=O)c1ccc(-c2ccccc2Cl)o1	none
Oc1cccc2cc3cccc(O)c3c(O)c12	PMI act hi M6P 2.2
O=C(CCc1ccc(S(=O)(=O)N2CCOCC2)cc1)Nc1ccc2c(c1)OCCO2	none (no result: Lmaj promast, WT yeast gro inh, PMI act, PMI act hi M6P)
Cc1[nH]nc(Sc2ccccn2)c1[N+](=O)[O-]	none (no result: Rad51 HR inh)
OC(COC(c1ccc(Cl)cc1)c1ccc(Cl)cc1)CN1CCN(c2ccccn2)CC1 (stereo not drawn)	Lmaj promast 70.9
Cc1ccc(/C=N/Nc2ccnc3cc(Cl)ccc23)c(C)c1	Lmaj promast 100
CN1CCN(CCOC2Cc3ccccc3Sc3ccc(Cl)cc32)CC1 (stereo not drawn)	Lmaj promast 66
CCc1ccc(OCC(=O)N(C)CCC#N)c(Br)c1	none
C=CCc1ccc(OCCOCCNCCOC)c(OC)c1	Lmaj promast 99
O=C(NC12CC3CC(CC(C3)C1)C2)c1ccc(-c2ccc(Cl)cc2)o1	Lmaj promast 92
Cc1cc(C(=O)CSc2ncccn2)c(C)n1-c1cccc(F)c1	none
Cc1ccccc1NS(=O)(=O)c1cc(C(=O)Nc2cccc(N(C)S(C)(=O)=O)c2)ccc1C	Lmaj promast 96.9
Cc1cccc(N2CCN(S(=O)(=O)c3ccc(S(=O)(=O)N4CCCC4)cc3)CC2)c1C	none (no result: Rad51 HR inh)
COc1ccc(C=C(C(C)=O)C(C)=O)cc1OC	none
Cc1cccc(NC(=S)NCCc2ccc3c(c2)OCCO3)c1C	none
N=c1n(CCN2CCCCC2)c2ccccc2n1CC(O)COc1ccccc1 (stereo not drawn)	Lmaj promast 101
Cn1c(-c2cccc3ccccc23)n[nH]c1=S	none
NNC(=O)CCC(=O)Nc1ccccc1	none
CCN(CC)S(=O)(=O)c1ccc(N2CCCCC2)c(NC(=O)/C=C/c2cc(OC)c(OC)c(OC)c2)c1	Lmaj promast 69
CCCCn1c2ccccc2c2nnc(SCC(=O)NC3=NN=C(c4ccccc4)CS3)nc21	WT yeast gro inh 60
CN(Cc1ccccc1)c1nc(CN2CCOCC2)nc2scc(-c3ccccc3)c12	WT yeast gro inh 69
Cc1cc(C)c2sc(N(CCCN(C)C)C(=O)c3ccc(Br)s3)nc2c1	Lmaj promast 54, WT yeast gro inh 94
Nc1nc(SCC(=O)N2CCCC2)[nH]c(=O)c1NC(=O)c1cccs1	none (no result: Lmaj promast, Rad51 HR inh, WT yeast gro inh, PMI act, PMI act hi M6P)
COC(=O)c1ccc(C(=O)OC)c(NC(=S)N2CCC(C)CC2)c1	none
O=C(C1=C(O)C(=O)N(Cc2cccnc2)C1c1ccccn1)c1cccs1 (stereo not drawn)	none
O=C(Nc1cc(Sc2nc3ccccc3s2)cc([N+](=O)[O-])c1)c1ccccc1F	none
Cc1ccc2cc(C(c3nnnn3C3CCCC3)N(Cc3ccco3)Cc3cccs3)c(=O)[nH]c2c1 (stereo not drawn)	Lmaj promast 81.8
Cc1ccccc1-n1c(SCC(=O)N/N=C/C=C/c2ccccc2[N+](=O)[O-])nc2ccccc2c1=O	Lmaj promast 60.4
Cc1nn(C)cc1C1Nc2ccccc2C(=O)N1O (stereo not drawn)	PMI act hi M6P 2.2
O=S(=O)(NCC(c1ccco1)N1CCN(c2ccc(F)cc2)CC1)c1ccc(F)cc1 (stereo not drawn)	Lmaj promast 75
Cc1nnc(SCc2c(Cl)cccc2[N+](=O)[O-])s1	Lmaj promast 80
Cc1c(Cl)cccc1-n1c(SCC(=O)N2CCC(C(=O)O)CC2)nnc1-c1ccncc1	none
CCOc1ccc(-n2c(SCc3nc(-c4cccs4)no3)nnc2-c2ccncc2)cc1	Lmaj promast 62.2
CCOC(=O)/C(C#N)=C1/C=C(C)NC(c2ccccc2O)=N1	none
COc1ccc(-c2cc(C(=O)N/N=C/c3sccc3C)c3ccccc3n2)c(OC)c1	Lmaj promast 78.6
CCCCC(=O)NC(=S)Nc1ccccc1N1CCCCC1	WT yeast gro inh 65 (no result: Rad51 HR inh)
CC1CN(c2ccc(Cl)cc2[N+](=O)[O-])CCN1S(C)(=O)=O (stereo not drawn)	none
